Reference: ChEMBL document CHEMBL1240423, “Synthesis and evaluation of quinazolinone derivatives as inhibitors of NF-kappaB, AP-1 mediated transcription and eIF-4E mediated translational activation: inhibitors of multi-pathways involve in cancer” (Eur J Med Chem, 2010)

Tests used:
[1] = biological target: Transcription factor Jun (Homo sapiens) (UniProt P05412); test: Inhibition of AP1 expressed in HEK293 cells assessed as inhibition of PMA-induced transcriptional activation at 1 uM treated 24 hrs before PMA challenge by luciferase reporter gene assay relative to control; format: cell-based
How it was run: (§1)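 Luciferase reporter screen with each sample in triplicate in two or three independent experiments. Values are the average of those experiments. Rapamycin served as the reference eIF-4E inhibitor.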

HEK293 [2] = test: Inhibition of NF-kappaB expressed in HEK293 cells assessed as inhibition of TNF-alpha-induced transcriptional activation at 1 uM treated 24 hrs before TNFalpha challenge by luciferase reporter gene assay relative to control; format: cell-based; how it was run: as §1
[3] = biological target: Eukaryotic translation initiation factor 4E (Homo sapiens) (UniProt P06730); test: Inhibition of eIF-4E expressed in human FaDu cells assessed as inhibition of translational activation at 1 uM by luciferase reporter gene assay relative to control; format: cell-based; how it was run: as §1
[4] = Inhibition of NF-kappaB expressed in HEK293 cells assessed as inhibition of TNF-alpha-induced transcriptional activation treated 24 hrs before TNFalpha challenge by luciferase reporter gene assay; format: cell-based
How it was run: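 Six-point dose response […] in ½-log steps, screened as in the primary reporter assay. IC50 calculated from the dose-response data.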

HEK293 [5] = test: Inhibition of NF-kappaB expressed in HEK293 cells assessed as inhibition of TNF-alpha-induced transcriptional activation at 3.3 uM treated 2 hrs before TNFalpha challenge measured after 24 hrs by luciferase reporter gene assay relative to control; format: cell-based
How it was run: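 Stably transfected NF-κB reporter cells plated, then after 24 h pretreated with compound at six concentrations for 2 h before 20 ng/ml TNF-α induction. Cells later lysed, luciferase activity read and normalized.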

[6] = Inhibition of NF-kappaB expressed in HEK293 cells assessed as inhibition of TNF-alpha-induced transcriptional activation treated 2 hrs before TNFalpha challenge measured after 24 hrs by luciferase reporter gene assay; format: cell-based
How it was run: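 Stably transfected NF-κB luciferase reporter cells were plated, and 24 h later given test compound at six concentrations for 2 h. TNF-α was then added at 20 ng/ml to induce transcription. Cells were then lysed, luciferase activity was recorded, and values were normalised.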

FaDu = test: Cytotoxicity against human FADU cells assessed as growth inhibition at 3.3 uM by MTT assay; format: functional

Eukaryotic translation initiation factor 4E (Homo sapiens), sequence (P06730 whole entry): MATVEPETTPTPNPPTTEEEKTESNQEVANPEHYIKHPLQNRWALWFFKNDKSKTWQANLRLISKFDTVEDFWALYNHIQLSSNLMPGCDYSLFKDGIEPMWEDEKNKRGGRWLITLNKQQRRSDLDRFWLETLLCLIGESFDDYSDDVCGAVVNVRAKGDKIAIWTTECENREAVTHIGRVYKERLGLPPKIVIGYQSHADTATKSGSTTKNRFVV
Transcription factor Jun (Homo sapiens), sequence (P05412 whole entry): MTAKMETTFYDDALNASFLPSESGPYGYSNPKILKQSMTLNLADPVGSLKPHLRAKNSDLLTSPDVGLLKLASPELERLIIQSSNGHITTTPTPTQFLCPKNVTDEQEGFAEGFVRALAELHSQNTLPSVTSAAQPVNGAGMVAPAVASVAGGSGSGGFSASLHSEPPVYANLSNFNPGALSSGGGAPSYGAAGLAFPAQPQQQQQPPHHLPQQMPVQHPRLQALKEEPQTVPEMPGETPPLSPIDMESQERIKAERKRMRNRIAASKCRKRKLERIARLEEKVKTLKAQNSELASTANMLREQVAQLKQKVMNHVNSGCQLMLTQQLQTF

Row | SMILES | inhibition [1] [%] | inhibition [3] [%] | IC50 [4] [µM] | inhibition (HEK293 [2]) [%] | inhibition (HEK293 [5]) [%] | IC50 [6] [µM] | inhibition at 3.3 µM (FaDu) [%]
1 | CCOC(=O)Nc1nc(-c2ccccc2)c(-c2nc3ccccc3c(=O)n2-c2ccc(OC)cc2)s1 | 34 | 15 |  | 29 |  |  | 
2 | O=C(Nc1nc(-c2ccccc2)c(-c2nc3ccccc3c(=O)n2-c2ccc(Cl)cc2)s1)c1ccccc1 | 36 | 39 |  | 73 |  |  | 
3 | O=c1c2ccccc2nc(-c2sc(Nc3ccc(Cl)cc3)nc2-c2ccccc2)n1-c1ccccc1 | 57 |  |  | 71 |  |  | 
4 | O=C(Nc1nc(-c2ccccc2)c(-c2nc3ccccc3c(=O)n2-c2ccccc2)s1)c1ccccc1 | 26 | 30 |  | 43 |  |  | 
5 | CCOC(=O)Nc1nc(-c2ccccc2)c(-c2nc3ccccc3c(=O)n2-c2ccccc2)s1 | 7 |  | > 10 | 32 |  |  | 
6 | O=c1c2ccccc2nc(-c2sc(Nc3ccccc3)nc2-c2ccccc2)n1-c1ccccc1 | 51 | 37 |  | 71 |  |  | 
7 | COc1ccc(-n2c(-c3sc(Nc4ccccc4)nc3-c3ccccc3)nc3ccccc3c2=O)cc1 | 19 | 16 |  | 63 |  |  | 
8 | CNc1nc(-c2ccccc2)c(-c2nc3ccccc3c(=O)n2-c2ccccc2)s1 | 58 | 33 |  | 71 |  |  | 
9 | COc1ccc(-n2c(-c3sc(NC(=O)c4ccccc4)nc3-c3ccccc3)nc3ccccc3c2=O)cc1 | 8 | 31 |  | 12 |  |  | 
10 | CNc1nc(C)c(-c2nc3ccccc3c(=O)n2-c2ccc(Cl)cc2)s1 |  | 61 | 12 | 80 |  | 3.3 | 20
11 | CCOC(=O)Nc1nc(C)c(-c2nc3ccccc3c(=O)n2-c2ccc(Cl)cc2)s1 | 30 | 50 | 16 | 54 | > 70 |  | 

More lines, main results first:

Row | inhibition [1] [%] | inhibition [3] [%] | IC50 [4] [µM] | SMILES | inhibition (HEK293 [2]) [%] | inhibition (HEK293 [5]) [%] | IC50 [6] [µM] | inhibition at 3.3 µM (FaDu) [%]
12 | 75 | 26 | 15 | Cc1nc(Nc2ccc(Cl)cc2)sc1-c1nc2ccccc2c(=O)n1-c1ccc(Cl)cc1 | 79 |  |  | 
13 | 59 | 32 | 20 | COc1ccc(-n2c(-c3sc(Nc4ccc(Cl)cc4)nc3-c3ccccc3)nc3ccccc3c2=O)cc1 | 46 | > 70 |  | 
14 | 29 | 67 |  | Cc1nc(Nc2ccccc2)sc1-c1nc2ccccc2c(=O)n1-c1ccc(Cl)cc1 | 66 |  | 5.5 | 
15 | 20 | 18 |  | CCOC(=O)Nc1nc(-c2ccccc2)c(-c2nc3ccccc3c(=O)n2-c2ccc(Cl)cc2)s1 | 24 |  |  | 
16 | 67 | 40 | > 250 | CNc1nc(-c2ccccc2)c(-c2nc3ccccc3c(=O)n2-c2ccc(Cl)cc2)s1 | 72 |  |  | 
17 | 39 | 38 |  | O=c1c2ccccc2nc(-c2sc(Nc3ccccc3)nc2-c2ccccc2)n1-c1ccc(Cl)cc1 | 67 |  |  | 
18 | 47 | 34 | 3.3 | O=c1c2ccccc2nc(-c2sc(Nc3ccc(Cl)cc3)nc2-c2ccccc2)n1-c1ccc(Cl)cc1 | 62 | > 70 |  | 
